The text below walks through data of ChEMBL document CHEMBL1127561, “Novel spirosuccinimide aldose reductase inhibitors derived from isoquinoline-1,3-diones: 2-[(4-bromo-2-fluorophenyl)methyl]-6- fluorospiro[isoquinoline-4(1H),3'-pyrrolidine]-1,2',3,5'(2H)-tetrone and congeners. 1” (J Med Chem, 1994).

Active and inactive are the calls of the source. No cut-off for these calls is given here.

The target in data set [1] is Aldo-keto reductase family 1 member B1 (Bos taurus, UniProt P16116). The data set can be described thus: In vitro inhibition of aldose reductase activity in a partially purified bovine lens preparation.
The nature of data set [2]: Half-life In vitro. The class given is ADME.
Data set [3] relates to Rattus norvegicus. The data set is described as follows: Percentage Inhibition of galactitol accumulation in the sciatic nerve of rats fed with the dose of 0.5 mg/kg/day. The class given is functional. In a few lines: (§1)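 Male Sprague-Dawley rats (70-90 g), six per group, fed 20% galactose chow with compound in the diet for 4 days; glucose-fed controls. After a 3-h fast, lens or sciatic nerve galactitol was measured as nmol/mg wet weight. Percent inhibition vs galactose-fed controls, mean ± SEM; ANOVA with Dunnett's test.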

Data set [4] has as its target Aldo-keto reductase family 1 member B1 (Bos taurus) (UniProt P16116). The data set can be described thus: Inhibition of aldose reductase activity in a partially purified bovine lens preparation at 4*10e-8 M. The method in brief:
(§2)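 Partially purified bovine lens aldose reductase (ammonium sulfate fractionation). NADPH oxidation read at 340 nm, 37 °C, in 30 mM sodium phosphate pH 6.2, 0.2 M LiSO4, […], 1% DMSO. Enzyme was preincubated with inhibitor for 5 min, then the reaction was started with 5 mM DL-glyceraldehyde. Duplicates; IC50 from linear regression of log concentration vs percent inhibition.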

Data set [5] shares this target. The data set is described as follows: Inhibition of aldose reductase activity in a partially purified bovine lens preparation at 10e-7 M. In a few lines: as §2
Data set [6] can be described thus: Compound was evaluated In vitro for inhibition of aldose reductase activity by 50% in rat RBC. In a few lines:
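Rat (or dog) red blood cells from fasted male Sprague-Dawley rats (150-170 g, EDTA, aortic arch) or pooled beagle blood; 1 mL packed cells in 2 mL HBSS with 10 mM galactose plus inhibitor 1 to 5×10^-8 M, 3 h, 95% air/5% CO2, shaken. Erythrocyte galactitol measured; IC50 mean ± SD of three to six replicate experiments.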

The species named for data set [7] is Rattus norvegicus. The data set can be described thus: Dose at which the tissue level of polyol accumulation was reduced by 50% was evaluated for 4 days in sciatic nerve. The class given is functional. The conditions noted are these: 96 h. In a few lines:
(§3)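 Male Sprague-Dawley rats (70-90 g, six per group) fed chow with 20% galactose and compound in the diet for 4 or 14 days. After a 3-h fast, lens and sciatic nerve were removed and frozen, and galactitol was quantitated in nmol/mg wet weight. ED50 from nonlinear regression of log dose vs tissue polyol.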

For data set [8], the species on record is Rattus norvegicus. The data set is described as follows: Dose at which the tissue level of polyol accumulation was reduced by 50% was evaluated for 14 days in sciatic nerve. The class given is functional. In a few lines:
as §3

Data set [9] is filed under the species Rattus norvegicus. The data set can be described thus: Dose at which the tissue level of polyol accumulation was reduced by 50% was evaluated for 4 days in lens. The class given is functional. The conditions noted are these: Lens of camera-type eye, 96 h. The method in brief: as §3
The species entered for data set [10] is Rattus norvegicus. The data set can be described thus: Dose at which the tissue level of polyol accumulation was reduced by 50% was evaluated for 12 days in lens. The conditions noted are these: Lens of camera-type eye, 288 h. The class given is functional.
The species named for data set [11] is Rattus norvegicus. The data set can be described thus: Dose at which the tissue level of polyol accumulation was reduced by 50% was evaluated for 14 days in RBC. The class given is functional. As to conditions: 336 h. The method in brief:
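Male Sprague-Dawley rats (200-250 g, 12 per group) made diabetic with streptozocin 60 mg/kg iv in cold 0.03 M citrate pH 4.5; plasma glucose kept between 300 and 550 mg/dl. Compound was suspended in 2% Tween 80/saline and gavaged daily for 14 days. On day 15, RBC, lens and sciatic nerve polyol was measured. ED50 by nonlinear regression of log dose.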

The species entered for data set [12] is Rattus norvegicus. The data set can be described thus: Dose at which the tissue level of polyol accumulation was reduced by 50% was evaluated for 12 days in sciatic nerve. The class given is functional. The conditions noted are these: 288 h.
For data set [13], the species on record is Rattus norvegicus. The data set is described as follows: Percentage Inhibition of galactitol accumulation in the sciatic nerve of rats.
For data set [14], the system named is Rattus norvegicus. The data set can be described thus: Percentage Inhibition of galactitol accumulation in the lens of rats fed with the dose of 1.1 mg/kg/day. The class given is functional. As to conditions: Lens of camera-type eye. The method in brief: as §1
For data set [15], the system named is Rattus norvegicus. The data set is described as follows: Percentage Inhibition of galactitol accumulation in the lens of rats fed with the dose of 3.0 mg/kg/day. The class given is functional. The conditions noted are these: Lens of camera-type eye. The method in brief:
as §1

Data set [16] relates to Rattus norvegicus. The data set is described as follows: Percentage Inhibition of galactitol accumulation in the sciatic nerve of rats fed with the dose of 1.1 mg/kg/day (values are mean of six animals, p<0.01). The class given is functional. In a few lines: as §1
Data set [17] can be described thus: Log P value by using Octanol / pH 7.4 buffer. The class given is physicochemical. The method in brief: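 Partition measured between octanol and pH 7.4 buffer.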
Data set [18] concerns Rattus norvegicus. The data set can be described thus: Percentage Inhibition of galactitol accumulation in the sciatic nerve of rats fed with the dose of 4.0 mg/kg/day. The class given is functional. As to conditions: read-out: Inhibition. In a few lines: as §1
The subject of data set [19] is Rattus norvegicus. The data set can be described thus: Percentage Inhibition of galactitol accumulation in the lens of rats fed with the dose of 4.0 mg/kg/day; NS=Not significant. The class given is functional, organism-based. As to conditions: Lens of camera-type eye. In a few lines: as §1
Data set [20] relates to Rattus norvegicus. The data set can be described thus: Percentage Inhibition of galactitol accumulation in the lens of rats fed with the dose of 0.9 mg/kg/day. The class given is functional. The conditions noted are these: Lens of camera-type eye. In a few lines:
as §1

In data set [21] the test system is Rattus norvegicus. The data set can be described thus: Percentage Inhibition of galactitol accumulation in the sciatic nerve of rats fed with the dose of 0.9 mg/kg/day. The class given is functional. The method in brief:
as §1

The mark [22] stands for this setting: Rattus norvegicus, Sciatic nerve, 336 h, read-out: ED50.

Usually IC50 stands for the concentration that inhibits the measured activity by half. Turning to `O=C1CC2(C(=O)N1)C(=O)N(Cc1nc3ccccc3s1)C(=O)c1ccccc12` (configuration not stated), in data set [1], it took 15 nM to reach half-maximal inhibition (IC50).

A word on the half-life: it is the time in which the quantity being followed falls by half. Read a high half-life as slow decline. `O=C1C[C@]2(C(=O)N1)C(=O)N(Cc1ccc(Br)cc1F)C(=O)c1ccccc12` displayed an IC50 in data set [1] of 1000 nM. Besides, the half-life in data set [2] is 240 min.

`O=C1CC2(C(=O)N1)C(=O)N(Cc1ccc(Br)cc1F)C(=O)c1c(F)cccc12` (configuration not stated): the IC50 in [1] was 23 nM. Moreover, in the data set on Rattus norvegicus [3], the inhibition in vivo at 0.5 mg/kg/day came to 51%.

`O=C1CC2(C(=O)N1)C(=O)N(Cc1ccc(Cl)cc1)C(=O)c1ccccc12` (configuration not stated): in data set [1], the 50% inhibitory concentration (IC50) came to 22 nM.

Usually inhibition stands for the percentage by which the read-out fell short of the control. Consider `CN1C(=O)c2cc(Cl)c(Cl)cc2C2(CC(=O)NC2=O)C1=O` (configuration not stated), for which the inhibition in [4] worked out at 84%; in [5], 89%.

What is called ED50 is the midpoint of the dose-response relation. In [6], `COc1ccc2c(C(=S)N(C)CC(=O)O)cccc2c1C(F)(F)F` [TOLRESTAT] gave an IC50 of 27.2 nM. Also, the 50% effective dose (ED50) amounted to 6.4 mg/kg/day in the data set filed under Rattus norvegicus [7]; 3.8 mg/kg/day in the data set listed under Rattus norvegicus [8] (setting [22]); 128 mg/kg/day in the data set filed under Rattus norvegicus [9]; 28 mg/kg/day in the data set filed under Rattus norvegicus [10]; 1.9 mg/kg/day in the data set filed under Rattus norvegicus [11]; 4.5 mg/kg/day in the data set listed under Rattus norvegicus [12].

Take `O=C1C[C@@]2(C(=O)N1)C(=O)N(Cc1ccc(Br)cc1F)C(=O)c1ccc(F)cc12`: the IC50 in data set [1] worked out at 9 nM. This compound had a 50% effective dose (ED50) in the data set filed under Rattus norvegicus [13] of 0.09 mg/kg. In [2], this compound showed a half-life of 30 min.

As for `CN1C(=O)c2ccc([N+](=O)[O-])cc2C2(CC(=O)NC2=O)C1=O` (configuration not stated), the inhibition was determined as 53% in data set [4] and 71% in [5].

What is called logD is lipophilicity at a set pH, counting ionised and neutral species. Read a low logD as lower lipophilicity. Turning to `CN1C(=O)c2ccc(Cl)cc2C2(CC(=O)NC2=O)C1=O` (configuration not stated), the figures for the inhibition in vivo at 1.1 mg/kg/day in the data set with Rattus norvegicus [14] and in the data set on Rattus norvegicus [16] were 33% and 75%, respectively. In the data set with Rattus norvegicus [15], this compound gave an inhibition in vivo at 3 mg/kg/day of 59%. Moreover, the inhibition in [4] is 43%; in [5], 72%. Moreover, the log distribution coefficient (logD) in data set [17] is 0.58. This compound gave an inhibition in vivo at 0.5 mg/kg/day in the data set with Rattus norvegicus [3] of 54%.

In data set [1], `O=C1CC2(C(=O)N1)C(=O)N(Cc1ccc(C(F)(F)F)cc1)C(=O)c1ccccc12` (configuration not stated) registered a 50% inhibitory concentration (IC50) of 25 nM.

In the case of `CON1C(=O)c2ccc(Cl)cc2C2(CC(=O)NC2=O)C1=O` (configuration not stated), the inhibition in data set [4] worked out at 11%; in [5] it was 27%.

In the case of `O=C1CC2(C(=O)N1)C(=O)N(Cc1nc3ccccc3s1)C(=O)c1ccc(F)cc12` (configuration not stated), in data set [1], it took 18 nM to reach half-maximal inhibition (IC50).

`O=C1CC2(C(=O)N1)C(=O)N(Cc1ccc(Br)cc1F)C(=O)c1ccc(C(F)(F)F)cc12` (configuration not stated): in data set [1], the 50% inhibitory concentration (IC50) came to 38 nM.

Consider `COc1ccc(CN2C(=O)c3ccccc3C3(CC(=O)NC3=O)C2=O)cc1` (configuration not stated), for which it took 25 nM to reach half-maximal inhibition in [1] (IC50).

For the compound `O=C1CC2(C(=O)N1)C(=O)N(Cc1ccc(Br)cc1F)C(=O)c1ccc(F)cc12` (configuration not stated), the concentration for half-maximal inhibition (IC50) in [1] is 14 nM; in data set [6], 26.9 nM. Further, the ED50 in the data set filed under Rattus norvegicus [7] worked out at 0.3 mg/kg/day; in the data set listed under Rattus norvegicus [8] it was 0.1 mg/kg/day; in the data set filed under Rattus norvegicus [8] (setting [22]) it was 0.09 mg/kg/day; in the data set filed under Rattus norvegicus [9], 19 mg/kg/day; in the data set filed under Rattus norvegicus [11], 0.25 mg/kg/day. In data set [17], this compound showed a log distribution coefficient (logD) of 2.81. The inhibition in vivo at 4 mg/kg/day with Rattus norvegicus [18] is 95%. Moreover, in the data set on Rattus norvegicus [3], the inhibition in vivo at 0.5 mg/kg/day stood at 83%. In addition, the inhibition entry in the data set on Rattus norvegicus [19] is “inactive”.

In [1], `O=C1C[C@@]2(C(=O)N1)C(=O)N(Cc1ccc(Br)cc1F)C(=O)c1ccccc12` came in with an IC50 of 9.7 nM. Moreover, the half-life in [2] is 240 min. The inhibition in vivo at 0.5 mg/kg/day in the data set on Rattus norvegicus [3] amounted to 83%.

`CN1C(=O)c2ccc(C(F)(F)F)cc2C2(CC(=O)NC2=O)C1=O` (configuration not stated): the inhibition in data set [4] was 46%; in data set [5], 64%. The inhibition in vivo at 0.9 mg/kg/day was 20% with Rattus norvegicus [20] and 38% with Rattus norvegicus [21].

Consider `COc1cc2c(cc1Cl)C1(CC(=O)NC1=O)C(=O)N(C)C2=O` (configuration not stated), for which the inhibition amounted to 66% in data set [4] and 84% in data set [5]. Besides, the inhibition in vivo at 0.5 mg/kg/day in the data set on Rattus norvegicus [3] was 51%.

`O=C1CC2(C(=O)N1)C(=O)N(Cc1ccc(Br)cc1)C(=O)c1ccccc12` (configuration not stated) gave an IC50 in [1] of 22 nM.

In [5], `CCCN1C(=O)c2ccccc2C2(CC(=O)NC2=O)C1=O` (configuration not stated) displayed an inhibition of 19%.

Turning to `O=C1CC2(C(=O)N1)C(=O)N(Cc1ccc(Br)cc1F)C(=O)c1cc(F)ccc12` (configuration not stated), the concentration for half-maximal inhibition (IC50) in [1] is 20 nM. That is a double-digit nanomolar value.
